For 17 molecules, Diuretic activity, HR and MABP results are on record in ChEMBL document CHEMBL1122545, “N2-(4-Substituted-2,6-dichlorophenyl)-N1,N1-dimethylformamidines as antihypertensive and diuretic agents” (J Med Chem, 1984).

The nature of data set [1]: (§1) Diuretic activity was determined expressed as volume of urine excreted in mL was reported at a dose of 100 mg/Kg. The data set is classed as ADME. The note with it: in vivo. Summed up:
(§2)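 Male SH rats (Okamoto strain), 16 weeks old, dosed orally by gavage with compound dispersed in 3% starch in normal saline at 2 mL/kg. Oral normal saline load, then individual metabolism cages; 0-5 h urine collected, Na+ and K+ measured by flame photometry. Rats redosed at 24 h without the saline load. MABP and HR taken by femoral arterial puncture under local anesthetic 4 h after the second dose.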

In data set [2] the test system is Rattus norvegicus. Nature of the data set: Antihypertensive activity determined as heart rate in SH rats, was reported at a dose of 100 mg/Kg. The data set is classed as functional. Summed up:
as §2

The subject of data set [3] is Rattus norvegicus. Nature of the data set: Diuretic activity was determined in SH rats expressed as K(+) (potassium) excreted in milli equivalents was reported for a duration of 5 hours after administration of a dose of 100 mg/Kg. In kind it is ADME, organism-based, Urine. The settings on record: in vivo. Summed up:
as §2

Data set [4] is described as follows: Diuretic activity was determined expressed as Na+(sodium) excreted in milli equivalents was reported for a duration of 5 hours after administration of a dose of 100 mg/Kg. In kind it is ADME, Urine. The note with it: in vivo. The method in brief:
as §2

The subject of data set [5] is Rattus norvegicus. Nature of the data set: Antihypertensive activity in SH rats, and mean arterial blood pressure was reported at a dose of 100 mg/Kg. The data set is classed as functional, Artery. Summed up: as §2
The test system of data set [6] is Rattus norvegicus. Nature of the data set: Diuretic activity was determined in SH rats expressed as K(+) (potassium) excreted in milli equivalents was reported for a duration of 5 hours after administration of a dose of 100 mg/Kg. The note with it: in vivo. The data set is classed as ADME, organism-based, Urine. Summed up: as §2
A short description of data set [7]: Diuretic activity was determined expressed as Na+(sodium) excreted in milli equivalents was reported for a duration of 5 hours after administration of a dose of 25 mg/Kg. In kind it is ADME, Urine. The note with it: in vivo. Summed up: as §2
For data set [8], the system named is Rattus norvegicus. Nature of the data set: Diuretic activity was determined in SH rats expressed as K(+) (potassium) excreted in milli equivalents was reported for a duration of 5 hours after administration of a dose of 25 mg/Kg. The note with it: in vivo. The data set is classed as ADME, organism-based, Urine. Summed up:
as §2

The nature of data set [9]: Diuretic activity was determined expressed as volume of urine excreted in mL was reported at a dose of 25 mg/Kg. The data set is classed as ADME. The note with it: in vivo. Summed up:
as §2

The test system of data set [10] is Rattus norvegicus. Nature of the data set: Antihypertensive activity in SH rats, and mean arterial blood pressure was reported at a dose of 25 mg/Kg. In kind it is functional, Artery. The method in brief: as §2
Data set [11] has as its system Rattus norvegicus. Description: Antihypertensive activity determined as heart rate in SH rats, was reported at a dose of 25 mg/Kg. The data set is classed as functional. The method in brief:
as §2

Data set [12] deals with Rattus norvegicus. The data set is described as §1. In kind it is ADME, organism-based. The note with it: in vivo. Summed up: as §2
The subject of data set [13] is Rattus norvegicus. Nature of the data set: Diuretic activity was determined in SH rats expressed as K(+) (potassium) excreted in milli euivalents was reported for a duration of 5 hours after administration of a dose of 100 mg/Kg. The settings on record: in vivo.

As for `CN(C)/C=N/c1c(Cl)cc(NCc2cccc(F)c2)cc1Cl`, the values for the Diuretic activity (in data set [1]; in the data set with Rattus norvegicus [3]; in [4]) were 25 mL, 0.59 m equiv and 1.93 m equiv, respectively. This molecule also showed an HR in the data set on Rattus norvegicus [2] of 290 beats min-1. The molecule further gave an MABP in the data set with Rattus norvegicus [5] of 120 mmHg.
As to `COc1ccc(CNc2cc(Cl)c(/N=C/N(C)C)c(Cl)c2)cc1F`, the values for the Diuretic activity (in [1]; with Rattus norvegicus [6]; in data set [4]) were 16.8 mL, 0.43 m equiv and 1.15 m equiv, respectively. The same molecule showed an HR in the data set with Rattus norvegicus [2] of 320 beats min-1. In the data set with Rattus norvegicus [5], this molecule gave an MABP of 113 mmHg.
Take `CN(C)/C=N/c1c(Cl)cc(NCc2ccc(-c3ccccc3)cc2)cc1Cl`: the values for the Diuretic activity (in data set [1]; in the data set with Rattus norvegicus [3]; in data set [4]) were 7.3 mL, 0.5 m equiv and 0.46 m equiv, respectively. Also, the HR in the data set on Rattus norvegicus [2] was found to be 400 beats min-1. The MABP with Rattus norvegicus [5] is reported as 143 mmHg.
`CN(C)/C=N/c1c(Cl)cc(NCc2ccc(N(C)C)cc2F)cc1Cl`: the Diuretic activity stood at 2.26 m equiv in data set [7], 0.71 m equiv in the data set on Rattus norvegicus [8] and 23.5 mL in [9]. The molecule also yielded an MABP in the data set on Rattus norvegicus [10] of 155 mmHg. The same molecule gave an HR in the data set on Rattus norvegicus [11] of 400 beats min-1.
As for `CN(C)/C=N/c1c(Cl)cc(NCc2ccccc2O)cc1Cl`, the Diuretic activity in [1] is 12.3 mL; in the data set with Rattus norvegicus [3], 0.68 m equiv; in [4], 0.72 m equiv. In the data set on Rattus norvegicus [2], this molecule displayed an HR of 340 beats min-1. For the same molecule, the MABP in the data set with Rattus norvegicus [5] stood at 150 mmHg.
`CC(=O)Nc1ccc(CNc2cc(Cl)c(/N=C/N(C)C)c(Cl)c2)cc1` returned an HR in the data set with Rattus norvegicus [2] of 340 beats min-1. Besides, the results for the Diuretic activity (with Rattus norvegicus [12]; in the data set on Rattus norvegicus [3]; in data set [4]) were 9.5 mL, 0.62 m equiv and 0.66 m equiv, respectively. Besides, the MABP in the data set on Rattus norvegicus [5] is 150 mmHg.
Regarding `CN(C)/C=N/c1c(Cl)cc(NCc2cccc(Br)c2)cc1Cl`, the Diuretic activity in data set [1] came to 19.3 mL; in data set [4] it was 1.9 m equiv; in the data set on Rattus norvegicus [13] it was 0.48 m equiv. Further, in the data set with Rattus norvegicus [2], the HR is 350 beats min-1. This molecule had an MABP with Rattus norvegicus [5] of 120 mmHg.
Turning to `CN(C)/C=N/c1c(Cl)cc(NCc2cccc(C(F)(F)F)c2)cc1Cl`, the Diuretic activity in data set [1] stood at 21.3 mL; with Rattus norvegicus [3] it was 0.5 m equiv; in data set [4] it was 2.04 m equiv. In the data set on Rattus norvegicus [2], this molecule displayed an HR of 420 beats min-1. Besides, the MABP in the data set with Rattus norvegicus [5] is 165 mmHg.
With `CCN(CC)c1ccc(CNc2cc(Cl)c(/N=C/N(C)C)c(Cl)c2)cc1`, the Diuretic activity in data set [7] turned out to be 2.02 m equiv; with Rattus norvegicus [8] it was 0.71 m equiv; in data set [9], 21.3 mL. The molecule further gave an MABP in the data set with Rattus norvegicus [10] of 153 mmHg. For the same molecule, the HR with Rattus norvegicus [11] was determined as 400 beats min-1.
Take `COc1cc(CNc2cc(Cl)c(/N=C/N(C)C)c(Cl)c2)cc(OC)c1OC`: the Diuretic activity was 17.5 mL in [1], 0.57 m equiv with Rattus norvegicus [6] and 1.4 m equiv in [4]. Also, in the data set on Rattus norvegicus [2], the HR is 360 beats min-1. The molecule also displayed an MABP in the data set on Rattus norvegicus [5] of 138 mmHg.
Turning to `CN(C)/C=N/c1c(Cl)cc(NCc2ccc(N(C)C)cc2)cc1Cl`, the results for the Diuretic activity (in data set [7]; with Rattus norvegicus [8]; in data set [9]) were 0.55 m equiv, 0.39 m equiv and 5.5 mL, respectively. The same molecule had an MABP in the data set with Rattus norvegicus [10] of 171 mmHg. In the data set on Rattus norvegicus [11], this molecule yielded an HR of 450 beats min-1.
On the same counts, the results for `CN(C)/C=N/c1c(Cl)cc(NCc2ccc(N(C)C)c(Br)c2)cc1Cl` are 1.18 m equiv, 0.77 m equiv, 14 mL, 173 mmHg and 420 beats min-1.
As to `CN(C)/C=N/c1c(Cl)cc(NCc2ccc(N(C)C)cc2Br)cc1Cl`, the Diuretic activity in data set [7] came out at 1.86 m equiv; with Rattus norvegicus [8], 0.45 m equiv; in [9], 19.3 mL. The same molecule returned an MABP with Rattus norvegicus [10] of 115 mmHg. In addition, the HR with Rattus norvegicus [11] worked out at 280 beats min-1.
For `CN(C)/C=N/c1c(Cl)cc(NCc2cc(Cl)cc(Cl)c2)cc1Cl`, in that order: 1.34 m equiv, 0.42 m equiv, 13.8 mL, 139 mmHg and 290 beats min-1.
On to `COc1ccc(CNc2cc(Cl)c(/N=C/N(C)C)c(Cl)c2)cc1OC`, for which the Diuretic activity in data set [1] was 8.3 mL; in the data set on Rattus norvegicus [6] it was 0.37 m equiv; in data set [4], 0.47 m equiv. In the data set on Rattus norvegicus [2], this molecule gave an HR of 410 beats min-1. The MABP with Rattus norvegicus [5] was determined as 133 mmHg.
In the case of `Clc1cccc(Cl)c1NC1=NCCN1` [CLONIDINE], the results for the Diuretic activity (in [1]; with Rattus norvegicus [13]) were 16.4 mL and 0.16 m equiv, respectively. In addition, the HR is listed as 180 beats min-1 in the data set on Rattus norvegicus [2] and 220 beats min-1 in the data set with Rattus norvegicus [11]. The figures for the MABP in the data set with Rattus norvegicus [10] and in the data set with Rattus norvegicus [5] were 113 mmHg and 102 mmHg, respectively.
On to `NS(=O)(=O)c1cc2c(cc1Cl)NCNS2(=O)=O` [HYDROCHLOROTHIAZIDE], for which the Diuretic activity was determined as 13.2 mL in [1], 0.65 m equiv with Rattus norvegicus [3] and 1.63 m equiv in [4]. Also, in the data set with Rattus norvegicus [2], the HR is on record as 436 beats min-1. For the same molecule, the MABP with Rattus norvegicus [5] worked out at 153 mmHg.
